Measurements as given in PMC9526468 (Thyroid, 2022).

Assays:
Assay in all cases: radiolabelled iodothyronine uptake inhibition in transfected COS1 cells
Assay type in all cases: cell-based
[1] = molecular target: T1, OATP1A2 (Human (h) OATP1A2) (Homo sapiens, UniProt P46721)
T1 sequence (P46721 1-670): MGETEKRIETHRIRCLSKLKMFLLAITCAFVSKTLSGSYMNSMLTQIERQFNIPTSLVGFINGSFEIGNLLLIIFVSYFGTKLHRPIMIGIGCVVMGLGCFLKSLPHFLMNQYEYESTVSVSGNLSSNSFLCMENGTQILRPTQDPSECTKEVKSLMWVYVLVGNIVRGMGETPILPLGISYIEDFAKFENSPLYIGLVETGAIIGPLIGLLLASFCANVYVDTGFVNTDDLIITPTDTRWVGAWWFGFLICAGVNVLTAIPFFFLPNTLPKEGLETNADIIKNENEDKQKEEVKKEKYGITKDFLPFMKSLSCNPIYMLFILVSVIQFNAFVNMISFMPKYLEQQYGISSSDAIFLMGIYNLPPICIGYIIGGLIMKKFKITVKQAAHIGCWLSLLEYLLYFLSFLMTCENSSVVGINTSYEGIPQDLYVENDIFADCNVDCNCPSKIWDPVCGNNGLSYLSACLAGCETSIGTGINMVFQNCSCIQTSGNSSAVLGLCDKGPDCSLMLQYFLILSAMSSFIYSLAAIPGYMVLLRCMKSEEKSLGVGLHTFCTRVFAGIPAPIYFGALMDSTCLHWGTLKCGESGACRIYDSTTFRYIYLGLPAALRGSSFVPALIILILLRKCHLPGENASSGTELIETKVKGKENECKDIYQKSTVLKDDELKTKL

MCT10 (hMCT10) = molecular target: T2, MCT10 (hMCT10) (Homo sapiens, UniProt Q8TF71)
T2 sequence (Q8TF71 1-515): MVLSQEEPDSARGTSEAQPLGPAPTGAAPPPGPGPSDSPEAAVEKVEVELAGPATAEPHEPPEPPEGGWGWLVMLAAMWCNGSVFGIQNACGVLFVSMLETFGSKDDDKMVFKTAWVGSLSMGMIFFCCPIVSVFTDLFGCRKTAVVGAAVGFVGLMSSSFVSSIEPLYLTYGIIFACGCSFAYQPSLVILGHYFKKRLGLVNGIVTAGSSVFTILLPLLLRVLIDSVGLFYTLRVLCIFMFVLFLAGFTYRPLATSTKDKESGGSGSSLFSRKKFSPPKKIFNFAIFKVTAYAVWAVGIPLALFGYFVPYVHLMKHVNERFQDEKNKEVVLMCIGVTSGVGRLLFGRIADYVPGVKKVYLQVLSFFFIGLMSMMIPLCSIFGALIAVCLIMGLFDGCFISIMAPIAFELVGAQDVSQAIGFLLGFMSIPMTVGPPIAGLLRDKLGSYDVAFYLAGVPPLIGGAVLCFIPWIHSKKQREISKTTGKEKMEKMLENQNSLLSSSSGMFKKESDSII

[2] = molecular target: LAT1 (hSLC7A5, cotransfected with hSLC3A2) (Homo sapiens, UniProt Q01650)
How it was run: (§1)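 COS1 cells cotransfected with 100 ng transporter vector, 100 ng hSLC3A2 (4F2 heavy chain), and 50 ng hCRYM to limit efflux; empty vector served as control. At 48 h post-transfection, cells were washed in BSA-free DPBS+Ca²⁺/Mg²⁺/0.1% glucose. They were then incubated at 37°C with 1 nM 3,3′-T2 plus [¹²⁵I]-3,3′-T2 (5 × 10⁴ cpm) and increasing inhibitor concentrations or vehicle. Finally, cells were rinsed, lysed in 0.1 N NaOH, and gamma-counted.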

[3] = molecular target: T3, LAT2 (hSLC7A8, cotransfected with hSLC3A2) (Homo sapiens, UniProt Q9UHI5)
T3 sequence (Q9UHI5 1-535): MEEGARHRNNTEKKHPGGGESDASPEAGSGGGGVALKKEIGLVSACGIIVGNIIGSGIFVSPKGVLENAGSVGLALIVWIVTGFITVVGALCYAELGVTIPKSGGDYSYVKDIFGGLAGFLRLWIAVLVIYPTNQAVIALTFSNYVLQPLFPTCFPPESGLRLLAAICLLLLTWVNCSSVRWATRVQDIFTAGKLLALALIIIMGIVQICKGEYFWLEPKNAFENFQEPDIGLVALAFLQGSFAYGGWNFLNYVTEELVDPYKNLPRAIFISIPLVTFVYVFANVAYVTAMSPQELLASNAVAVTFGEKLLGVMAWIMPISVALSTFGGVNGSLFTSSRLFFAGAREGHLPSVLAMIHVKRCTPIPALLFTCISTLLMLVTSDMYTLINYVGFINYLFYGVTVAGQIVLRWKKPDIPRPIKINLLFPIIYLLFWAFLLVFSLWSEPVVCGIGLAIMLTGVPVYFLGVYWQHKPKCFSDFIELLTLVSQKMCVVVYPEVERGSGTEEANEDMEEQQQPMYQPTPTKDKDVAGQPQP
T3 sequence (P08195 2-529 partner): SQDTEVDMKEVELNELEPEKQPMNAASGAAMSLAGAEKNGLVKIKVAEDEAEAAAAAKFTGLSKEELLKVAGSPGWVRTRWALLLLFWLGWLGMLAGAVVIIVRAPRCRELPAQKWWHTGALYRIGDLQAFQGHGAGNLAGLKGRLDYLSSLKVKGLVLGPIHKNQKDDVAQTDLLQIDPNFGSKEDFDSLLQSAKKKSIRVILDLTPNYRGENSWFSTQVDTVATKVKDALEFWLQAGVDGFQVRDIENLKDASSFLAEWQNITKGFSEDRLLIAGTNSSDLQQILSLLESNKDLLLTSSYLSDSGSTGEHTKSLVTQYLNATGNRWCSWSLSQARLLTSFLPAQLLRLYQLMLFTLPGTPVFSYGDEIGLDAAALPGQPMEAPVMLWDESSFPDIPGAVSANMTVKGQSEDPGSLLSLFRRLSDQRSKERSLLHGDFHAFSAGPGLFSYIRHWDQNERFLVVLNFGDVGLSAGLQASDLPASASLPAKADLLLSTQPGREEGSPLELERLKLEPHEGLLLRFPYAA
How it was run: as §1

MCT8 (hMCT8) = MCT8 (hMCT8) (Homo sapiens, UniProt P36021)
Chain of MCT8 (hMCT8) (P36021 2-539): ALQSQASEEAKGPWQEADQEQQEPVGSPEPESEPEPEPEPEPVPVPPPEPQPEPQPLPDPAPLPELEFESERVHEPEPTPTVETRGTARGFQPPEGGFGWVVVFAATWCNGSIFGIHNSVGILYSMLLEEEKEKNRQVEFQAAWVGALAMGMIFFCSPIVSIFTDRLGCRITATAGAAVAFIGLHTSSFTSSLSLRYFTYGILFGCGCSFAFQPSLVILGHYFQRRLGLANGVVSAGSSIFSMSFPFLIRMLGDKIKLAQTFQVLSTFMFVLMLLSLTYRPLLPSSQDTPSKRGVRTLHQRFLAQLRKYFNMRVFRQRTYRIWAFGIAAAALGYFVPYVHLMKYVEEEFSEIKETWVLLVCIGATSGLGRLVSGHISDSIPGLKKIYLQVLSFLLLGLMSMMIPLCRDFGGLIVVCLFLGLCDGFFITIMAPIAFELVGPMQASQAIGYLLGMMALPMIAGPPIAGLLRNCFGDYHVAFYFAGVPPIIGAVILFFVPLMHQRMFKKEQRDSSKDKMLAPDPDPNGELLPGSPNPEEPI

Chain of LAT1 (hSLC7A5, cotransfected with hSLC3A2) (Q01650 whole entry, one chain of several): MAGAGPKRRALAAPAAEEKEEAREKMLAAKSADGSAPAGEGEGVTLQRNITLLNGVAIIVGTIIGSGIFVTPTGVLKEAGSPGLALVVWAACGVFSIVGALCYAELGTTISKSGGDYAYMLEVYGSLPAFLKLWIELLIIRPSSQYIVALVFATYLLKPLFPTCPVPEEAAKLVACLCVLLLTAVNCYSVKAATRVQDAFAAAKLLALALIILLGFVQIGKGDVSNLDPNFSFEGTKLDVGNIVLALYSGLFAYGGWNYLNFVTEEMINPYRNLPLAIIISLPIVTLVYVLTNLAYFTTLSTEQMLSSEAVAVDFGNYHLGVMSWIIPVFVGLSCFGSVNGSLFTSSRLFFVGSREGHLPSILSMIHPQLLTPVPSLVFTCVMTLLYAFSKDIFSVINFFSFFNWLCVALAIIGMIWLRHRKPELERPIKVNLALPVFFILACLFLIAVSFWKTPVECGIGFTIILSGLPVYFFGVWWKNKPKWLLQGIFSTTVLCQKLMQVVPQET

Compound | IC50 [1] [µM] | IC50 (MCT10 (hMCT10)) [µM] | IC50 (MCT8 (hMCT8)) [µM] | further results
CO[C@H]1/C=C/O[C@@]2(C)Oc3c(C)c(O)c4c(O)c(c(/C=N/N5CCN(C)CC5)c(O)c4c3C2=O)NC(=O)/C(C)=C\C=C\[C@H](C)[C@H](O)[C@@H](C)[C@@H](O)[C@@H](C)[C@H](OC(C)=O)[C@@H]1C [Rifampicin] | 50 | – | – | –
C[C@@H]1O[C@@H](O[C@H]2[C@H](Oc3cc(O)c4c(c3)O[C@H](c3ccc(O)cc3)CC4=O)O[C@H](CO)[C@@H](O)[C@@H]2O)[C@H](O)[C@H](O)[C@H]1O [Naringin] | 23 | – | – | –
N[C@@H](Cc1c[nH]c2ccccc12)C(=O)O [L-tryptophan] | – | > 10000 | – | –
NC1(C(=O)O)CC2CCC1C2 (stereo not shown) [BCH, 2-Amino-2-norbornanecarboxylic acid] | – | – | – | IC50 [2]: 146 µM; IC50 [3]: ~100 µM

Second part, led by results:

IC50 [1] [µM] | IC50 (MCT10 (hMCT10)) [µM] | IC50 (MCT8 (hMCT8)) [µM] | Compound | further results
> 10 | – | 0.12 | COc1cc([C@@H]2Oc3c(O)cc([C@H]4Oc5cc(O)cc(O)c5C(=O)[C@@H]4O)cc3[C@H]2CO)ccc1O [Silychristin] | –
1.5 | > 100 | ~100 | COc1ccc(CCN(C)CCCC(C#N)(c2ccc(OC)c(OC)c2)C(C)C)cc1OC (stereo not shown) [Verapamil] | –
